The list is not random: actives were taken first. Their share in the collection is about 4%.
TAAR1 antag: antagonists of human TAAR1; Q96RJ0; CHO RD-HGA16 TAAR1, Fluo-8 calcium fluorescence, antagonist; inhibition, % at 3 µM; hit rate 1.5% among 360,000; AID 624466;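 active = inhibition above a per-plate cutoff, the mean inhibition of test compounds on that plate plus 3 SD, cut at about 49% in these data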;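 note: 0% = DMSO plus EC80 beta-PEA response and 100% = DMSO alone without agonist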
Target sequence (Q96RJ0 whole entry, looked up): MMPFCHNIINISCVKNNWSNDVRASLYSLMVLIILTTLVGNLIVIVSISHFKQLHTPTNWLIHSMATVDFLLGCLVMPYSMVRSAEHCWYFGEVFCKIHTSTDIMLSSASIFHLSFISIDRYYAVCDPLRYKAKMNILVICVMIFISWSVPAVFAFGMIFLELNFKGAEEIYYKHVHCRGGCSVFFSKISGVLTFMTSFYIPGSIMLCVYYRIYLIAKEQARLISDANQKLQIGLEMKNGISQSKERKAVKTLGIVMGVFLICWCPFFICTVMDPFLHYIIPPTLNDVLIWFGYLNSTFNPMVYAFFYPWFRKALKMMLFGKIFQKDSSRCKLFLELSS
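Assay system: RD-HGA16 CHO cells with stable hTAAR1 and Gα16 / Reagent: EC80 β-phenethylamine stimulus / Doses: 3 µM, single point / Timing: dye loading 75 min at 37 °C, then 30 min room temperature / Measured by: Fluo-8 intracellular calcium dye fluorescence, real-time kinetic reads / Controls: vehicle wells and EC80 agonist wells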
GPR7 antagonist: human neuropeptides B/W receptor 1 antagonism | P48145 | GPR7-expressing cells, fluorescence antagonist assay | inhibition, % at 4.4 µM | hit rate 1.1% among 290,000; in the data active = inhibition above about 16%, passing the limit was not always enough;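 note: cells stimulated with the agonist NPW; 0% = agonist with vehicle and 100% = vehicle without agonist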
Target sequence (P48145 whole entry, looked up): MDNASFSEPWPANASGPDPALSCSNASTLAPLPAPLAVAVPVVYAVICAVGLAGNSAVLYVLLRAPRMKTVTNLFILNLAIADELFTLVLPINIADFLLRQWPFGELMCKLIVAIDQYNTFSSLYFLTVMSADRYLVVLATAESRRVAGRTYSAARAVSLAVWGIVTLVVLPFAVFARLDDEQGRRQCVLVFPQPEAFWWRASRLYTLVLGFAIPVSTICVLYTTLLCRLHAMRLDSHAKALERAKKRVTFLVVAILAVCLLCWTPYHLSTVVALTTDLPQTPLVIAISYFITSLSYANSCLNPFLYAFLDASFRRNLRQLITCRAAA
DAGLB inhibitor: blocks human DAGLB lipase activity; hit rate 0.059% among 340,000; HEK293T DAGLB membrane lysate, EnzChek fluorogenic substrate; inhibition, % at 5.17 µM; AID 504411; in the data active = inhibition above about 34%;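 note: 0% = enzyme with vehicle and 100% = wells lacking enzyme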
TAAR1 agonist: human TAAR1 agonism. CHO RD-HGA16 TAAR1, Fluo-8 calcium fluorescence; vehicle wells 0%, saturating PEA agonist 100%. Q96RJ0. hit rate 0.99% among 360,000. activation, % at 3 µM. AID 624467;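 active = activation above the mean activation of all test compounds in the run plus 3 SD, cut at about 38% in these data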
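Assay system: CHO-derived RD-HGA16 cells with stable Gα16 and human TAAR1; timing: 17-24 h seeding, 75 min 37 °C dye, 30 min RT; read-out: % activation from peak over basal fluorescence ratio, DMSO-to-PEA scaled; measured by: kinetic Fluo-8 calcium fluorescence; benchmarks: low control DMSO, high control PEA (EC100); doses: 3 µM single concentration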
MPTP inh: blocks calcium-induced mitochondrial swelling | hit rate 1.4% among 360,000 | isolated mouse mitochondria, Ca2+ swelling absorbance, 30 min | AID 602449 | inhibition, % at 10 µM;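 active = inhibition of 50% or more, scaled per plate between neutral and stimulator controls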;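 note: 0% = DMSO wells given calcium and 100% = 1 mM EGTA wells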
MPTP counter: mitochondrial membrane potential, counter-screen; shares compounds with MPTP inh; isolated mitochondria, Rhodamine 123 fluorescence; inhibition, % at 10 µM; hit rate 78% among 5,000; in the data active = inhibition above about 22%;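 note: 0% = DMSO vehicle and 100% = positive control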
MPTP swell DR: dose response confirmation of mitochondrial permeability transition pore inhibitors | hit rate 58% among 780 | isolated mitochondria swelling, absorbance | shares compounds with MPTP inh | IC50, µM; in the data active = IC50 below about 20 µM
MPTP counter DR: MPTP inhibitor counter-screen activity, dose response | shares compounds with MPTP inh | AID 651564 | hit rate 49% among 780 | isolated mitochondria counterscreen, fluorescence read-out | IC50, µM; in the data active = IC50 below about 80 µM
An asterisk follows results filed as active; i = inactive; . = no result shown.

SMILES	TAAR1 antag	GPR7 antagonist	DAGLB inhibitor	TAAR1 agonist	MPTP inh	MPTP counter	others
O=C(/C=C/c1ccc(Br)cc1)NC(=O)c1ccccc1O	-8.2	-10.0	-0.8	8.6	102.5*	88.4*
NC1=NC[C@H](Cc2ccc(O)cc2)N1CCC12CC3CC(CC(C3)C1)C2	1.7	.	3.4	-0.6	50.4*	0.6
O=C(Nc1cccc(C(F)(F)F)c1)Nc1ccc(N2CCCC2)c(S(=O)(=O)Nc2ccccc2Cl)c1	41.0	7.8	-6.1	4.3	93.9*	40.9*
COc1ccccc1N1CCN(C2CCCN(C(=O)c3cccc(-c4ccco4)c3)C2)CC1 (stereo unspecified)	-4.2	3.2	-1.8	-1.2	0.7	.
CCOC(=O)CC1(C)c2nc(NC(C)=O)sc2Cc2sc(NC(C)=O)nc21	-5.7	.	.	0.9	1.3	.
O=C(CCS(=O)(=O)c1ccc2c(c1)NC(=O)CO2)NCc1ccccc1	-16.2	-11.6	0.5	0.8	-1.4	.
Nc1ccn([C@@H]2O[C@H](C(=O)N[C@H](Cc3ccccc3)C(=O)NCC(=O)N3CCOCC3)[C@@H](O)[C@H]2O)c(=O)n1	-14.7	.	.	0.1	.	.
CCSc1nnc(NC(=O)Nc2cccc(C)c2)s1	-8.6	-6.8	-3.0	11.2	82.4*	83.7*
Cc1cc(C(F)(F)F)c(C#N)c(SCC(=O)Nc2nc3cc(Br)ccc3s2)n1	11.4	-0.9	1.6	2.2	86.8*	12.3	MPTP swell DR=15.7*;MPTP counter DR=3.25*
O=P(Cc1ccccc1)(c1ccccc1)c1ccccc1	-3.1	-4.9	-0.9	-3.2	0.2	.
COc1ccccc1CNCc1cc(OC)c(OC)cc1OC	8.9	-3.5	-1.0	10.2	-0.6	.
O=C(Nc1c2c(nn1-c1ccccc1)CS(=O)(=O)C2)c1ccc(Br)o1	-16.1	.	-1.2	2.2	1.1	.
Cc1snc(S(=O)(=O)/C(C#N)=N/Nc2ccc(C(F)(F)F)cc2)c1C#N	11.6	3.1	3.5	6.4	90.5*	103.1*
CCN(CC)C(=S)Nc1ccc(Cl)c(Cl)c1	-3.4	-5.9	-1.2	12.1	71.4*	58.6*
O=C(Cc1cnn(-c2ccccc2)c1)c1ccc(O)c(O)c1O	-5.7	-2.5	9.1	12.6	5.2	.
COC(=O)c1sccc1NC(=O)Nc1ccc(Cl)c(Cl)c1	53.8*	2.5	-5.4	2.1	103.3*	106.9*
COC(=O)c1cccc(NC(=O)Nc2ccc(Cl)c(Cl)c2)c1	31.2	23.9	-4.5	21.0	98.4*	70.1*
CCC(=O)N1CCc2cc(S(=O)(=O)Nc3ccc4c(c3)OCCO4)ccc21	24.0	-6.6	1.9	7.7	81.2*	58.5*
CCc1ccc2c(c1)cc(CN(C(=S)Nc1ccc(Cl)cc1)C1CC1)c1nnnn12	-2.2	-8.2	-1.6	-1.9	146.4*	9.9	MPTP swell DR=>100;MPTP counter DR=>80
O=C(c1cc(-c2ccccc2Cl)nc2ccccc12)N1CCC1	11.6	.	-1.5	1.1	-0.5	.
O=[N+]([O-])c1ccc(Cl)c(CN2CCN(c3ncccn3)CC2)c1	-6.2	-9.4	-2.8	1.8	1.5	.
CCC(C)c1ccccc1NC(=O)COC(=O)c1ccc2[nH]c3c(c2c1)CCCC3 (stereo unspecified)	45.8	-17.4	-6.9	1.0	82.9*	72.7*
Cc1ccc(N(CC(=O)Nc2ccc(F)c(Cl)c2)S(=O)(=O)c2c(C)noc2C)cc1	24.8	-7.2	-8.0	10.1	57.7*	101.3*
N#CC1=C(N)NC(SCC(=O)c2ccc(Br)cc2)=C(C#N)C12CCCCC2	66.1*	-8.7	0.8	16.2	90.0*	80.4*
CC[C@@]1(C(=O)OC)N[C@H](CN(C)S(=O)(=O)c2ccc(C(C)(C)C)cc2)[C@@H]2C(=O)N(C)C(=O)[C@@H]21	8.1	.	0.2	0.9	2.6	.
SMILES	TAAR1 antag	GPR7 antagonist	DAGLB inhibitor	TAAR1 agonist	MPTP inh	MPTP counter	others
Cc1ccc(S(=O)(=O)/N=C2/NC(=O)/C(=C\c3cc(Br)cc(Br)c3O)S2)cc1	.	15.7	21.3	.	-0.4	.
COC(=O)C1C(=O)CC(C)(O)C(C(=O)OC)C1/C=C/c1ccccc1 (stereo unspecified)	-2.8	-13.7	0.6	11.9	-9.7	.
COc1ccc(-c2nn(-c3ccccc3)cc2/C=N/NC(=O)c2ccc3c(c2)OCO3)cc1	.	-3.2	.	.	.	.
COc1ccc(CNC(=S)Nc2ccc(-c3ccccc3)cc2)cc1	-2.9	-8.9	-4.1	1.4	18.3	.
FC(F)(F)c1cnc(N2CCN(C(=S)NCc3ccccc3)CC2)c(Cl)c1	3.6	-11.6	-8.0	5.5	54.0*	51.1*
CCOc1ccc(CN(C)Cc2cc(=O)oc3c(C)c(C)ccc23)cc1OC	-12.0	.	-4.2	-0.1	51.5*	85.4*
CSc1ccccc1NC(=O)CN(C)C(=O)COc1cccc2cccnc12	-12.2	.	1.1	1.0	-3.2	.
COc1ccc(CCNc2ncnc3sc(C)cc23)cc1OC	36.9	13.5	-1.8	8.4	101.0*	95.9*
Cc1ccc(S(=O)(=O)N2C[C@H]3C(=O)C[C@@H](c4cccc(Cl)c4)N(S(=O)(=O)c4ccc(C)cc4)[C@H]3C[C@H]2c2ccccc2)cc1	-6.3	.	-10.1	-0.4	0.0	.
NC1=NC[C@H](c2ccccc2)N1CCCCC1CCCCC1	44.8	.	0.8	23.8	81.2*	37.0*
Cc1ccc(/C=C/C(=O)Nc2ccc(Oc3ccccc3)cc2)o1	44.8	5.8	-8.0	-1.4	17.4	.
CCOC(=O)C1(CCOC)CCN(Cc2cccc(OCc3ccccc3)c2)CC1	-10.8	-9.0	-3.2	2.7	55.3*	9.7	MPTP swell DR=14.6*;MPTP counter DR=26.5*
CCCCN1C(=O)C(CC(=O)NCCN2CCOCC2)CC(C(=O)N(C)C)=C1C (stereo unspecified)	-9.2	.	1.1	0.2	-1.3	.
COc1ccc(C)cc1-n1nnnc1SCc1cc(=O)n2cc(C)ccc2n1	19.1	-9.8	2.6	11.7	52.0*	2.5	MPTP swell DR=i;MPTP counter DR=21*
COc1ccc(CNC(=S)Nc2ccc(F)c(Cl)c2)cc1	27.4	0.8	-1.9	17.1	96.2*	97.2*
COC(=O)c1cc(NC(=O)Nc2ccccc2)ccc1Cl	53.6*	-11.7	-1.4	26.1	75.9*	83.3*
ClCc1nc2ccccc2c2ccccc12	-2.1	-10.7	-0.3	3.4	63.5*	-6.4	MPTP swell DR=4.62*;MPTP counter DR=>80
Nc1sc(-c2ccccc2)cc1C(=O)N1CCNCC1	-5.7	.	.	0.5	-0.2	.
Fc1ccc(-[n+]2nc(Nc3ccccc3)sc2-c2cccc(Cl)c2Cl)cc1	21.9	-5.1	-5.8	4.0	95.3*	108.9*
NCCCC[C@H]1CN=C(N)N1CCCCC1CCCCC1	-0.7	.	3.4	4.6	74.0*	-8.9	MPTP swell DR=i;MPTP counter DR=>80
CC(=O)c1ccc(N2CCN(C(=O)c3cc4c(C)nc5ccccc5c4o3)CC2)cc1	2.6	-12.2	-4.3	10.0	1.2	.
